Data on 22 molecules can be found in ChEMBL document CHEMBL1138568, “Design and synthesis of 5-alkoxy-[1,2,4]triazolo[4,3-a]quinoline derivatives with anticonvulsant activity” (Eur J Med Chem, 2009).

Data set [1] is described as follows: Neurotoxicity in ip dosed C57B/6 mouse after 30 mins by rotarod test. Format: toxicity, organism-based. To be noted: in vivo. The procedure, abridged: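 Rotarod: 30 min after ip compound in polyethylene glycol-400, mice were placed on a 1-inch knurled plastic rod turning at 6 rpm for 1 min. Neurotoxicity was scored as failure to keep balance in each of three trials.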

The species entered for data set [2] is Mus musculus. In words: Protective index, ratio of TD50 for neurotoxicity in C57B/6 mouse to ED50 for anticonvulsant activity in C57B/6 mouse. Format: functional. The procedure, abridged:
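Protective index computed as TD50 (rotarod, 30 min after ip dosing in polyethylene glycol-400) divided by ED50 in the maximal electroshock test at 30 min, both values from dose-response plots analysed with the NINDS program.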

Data set [3] has as its system Mus musculus. In words: Anticonvulsant activity in ip dosed C57B/6 mouse assessed as protection against maximal electroshock-induced seizure after 30 mins. To be noted: C57B/6, ip, 0.5 h. The class given is functional.
Data set [4] relates to Mus musculus. In words: Anticonvulsant activity in ip dosed C57B/6 mouse assessed as protection against isoniazid-induced tonic seizure administered 30 mins before isoniazide challenge measured after 1 hrs. Format: ADME, organism-based. To be noted: C57B/6, ip.
Data set [5] has as its system Mus musculus. The data set can be described thus: Anticonvulsant activity in C57B/6 mouse assessed as protection against strychnine-induced tonic seizure at 300 mg/kg, ip administered 30 mins before strychnine challenge measured after 30 mins. The class given is ADME, organism-based. Set-up: dose 300 mg/kg, route intraperitoneal. To be noted: in vivo, 0.5 h. Summed up: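 Mice given test compound ip in polyethylene glycol-400; 30 min later strychnine chlorhydrate in saline (1.2 mg/mL, 1 mL/kg) injected sc, a dose set by dose-percent effect curve to convulse 100% of animals. Mice held in individual cages and observed 30 min for convulsions.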

In data set [6] the test system is Mus musculus. In words: Anticonvulsant activity in ip dosed C57B/6 mouse assessed as protection against pentylenetetrazole-induced clonic seizure administered 30 mins before pentylenetetrazole challenge measured after 30 mins. Format: ADME, organism-based. To be noted: C57B/6, ip, 0.5 h. Summed up: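 Pentylenetetrazole 85 mg/kg sc, a dose set by dose-percent effect curve to give clonic seizures in 100% of mice, injected 30 min after ip compound in polyethylene glycol-400.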

Data set [7] relates to Mus musculus. The data set can be described thus: Anticonvulsant activity in ip dosed C57B/6 mouse assessed as protection against 3-mercaptopropionic acid-induced tonic seizure administered 30 mins before 3-mercaptopropionic acid challenge measured after 1 hrs. The class given is ADME, organism-based. To be noted: C57B/6, ip. Summed up:
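Test compound given ip in polyethylene glycol-400; 30 min later 3-mercaptopropionic acid 40 mg/kg in saline injected sc. ED50 taken as the dose preventing tonic convulsions in 50% of treated mice.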

In data set [8] the test system is Mus musculus. In words: Anticonvulsant activity in ip dosed C57B/6 mouse assessed as protection against thiosemicarbazide-induced tonic seizure administered 30 mins before thiosemicarbazide challenge measured after 1 hrs. Format: ADME, organism-based. To be noted: C57B/6, ip.

`CCCCCCOc1cc2nncn2c2ccccc12` displayed a TD50 at 0.5 h in data set [1] of 110 mg/kg. Also, in the data set filed under Mus musculus [2], the “Ratio TD50/ED50” value is on record as 5.8. In addition, the ED50 in the data set on Mus musculus [3] stood at 19 mg/kg.

With `Clc1ccccc1COc1cc2nncn2c2ccccc12`, the ED50 with Mus musculus [3] is above 100 mg/kg.

The molecule `CCCCOc1cc2nncn2c2ccccc12` returned a TD50 at 0.5 h in data set [1] of 54.8 mg/kg. Also, the “Ratio TD50/ED50” value in the data set listed under Mus musculus [2] worked out at 1.5. In the data set on Mus musculus [3], the ED50 came out at 36.7 mg/kg.

`CCOc1cc2nncn2c2ccccc12` registered a TD50 at 0.5 h in data set [1] of 131 mg/kg. In addition, in the data set listed under Mus musculus [2], the “Ratio TD50/ED50” value was 1.4. Besides, the ED50 with Mus musculus [3] was 91.3 mg/kg.

On to `Cc1ccc(COc2cc3nncn3c3ccccc23)cc1`, for which the ED50 in the data set on Mus musculus [3] is above 100 mg/kg.

Take `Clc1cccc(Cl)c1COc1cc2nncn2c2ccccc12`: the ED50 with Mus musculus [3] was above 100 mg/kg.

As to `Clc1ccc(COc2cc3nncn3c3ccccc23)cc1`, the ED50 in the data set with Mus musculus [3] is above 100 mg/kg.

Turning to `Brc1ccc(COc2cc3nncn3c3ccccc23)cc1`, the ED50 in the data set on Mus musculus [3] is above 100 mg/kg.

For `CCCCCCCCOc1cc2nncn2c2ccccc12`, the ED50 with Mus musculus [3] was above 100 mg/kg.

Take `c1ccc(COc2ccc3c(c2)CCc2nncn2-3)cc1`: the “Ratio TD50/ED50” value in the data set listed under Mus musculus [2] was 3.5.

As for `NC(=O)N1c2ccccc2C=Cc2ccccc21` [CARBAMAZEPINE], the ED50 in the data set on Mus musculus [4] is 22.8 mg/kg; in the data set on Mus musculus [6] it was 11.4 mg/kg; in the data set with Mus musculus [7], 13.7 mg/kg; in the data set on Mus musculus [8] it was 19.7 mg/kg; in the data set on Mus musculus [3], 11.8 mg/kg. Besides, the Activity entry in the data set on Mus musculus [5] is recorded as “Not Active”. This molecule registered a TD50 at 0.5 h in data set [1] of 76.1 mg/kg. The “Ratio TD50/ED50” value in the data set listed under Mus musculus [2] is on record as 6.4.

Consider `Fc1ccc(COc2cc3nncn3c3ccccc23)cc1`, for which the ED50 in the data set with Mus musculus [3] is above 100 mg/kg.

Take `Clc1ccc(COc2cc3nncn3c3ccccc23)c(Cl)c1`: the ED50 in the data set with Mus musculus [3] was above 100 mg/kg.

`CCCCCOc1cc2nncn2c2ccccc12` registered a TD50 at 0.5 h in data set [1] of 63.4 mg/kg. In the data set filed under Mus musculus [2], the “Ratio TD50/ED50” value stood at 2.6. Moreover, the median effective dose (ED50) with Mus musculus [3] was determined as 24.5 mg/kg.

Turning to `Brc1ccccc1COc1cc2nncn2c2ccccc12`, the ED50 in the data set on Mus musculus [3] is above 100 mg/kg.

In the case of `Fc1cccc(COc2cc3nncn3c3ccccc23)c1`, the ED50 with Mus musculus [3] is above 100 mg/kg.

`COc1cc2nncn2c2ccccc12` showed a TD50 at 0.5 h in data set [1] of 102 mg/kg. Moreover, the “Ratio TD50/ED50” value in the data set filed under Mus musculus [2] is 1.1. In the data set on Mus musculus [3], the ED50 was 93 mg/kg.

In data set [1], `Fc1ccccc1COc1cc2nncn2c2ccccc12` yielded a TD50 at 0.5 h of 228 mg/kg. Also, the “Ratio TD50/ED50” value in the data set listed under Mus musculus [2] stood at 9. The ED50 in the data set on Mus musculus [3] worked out at 25.4 mg/kg.

With `c1ccc(COc2cc3nncn3c3ccccc23)cc1`, the ED50 with Mus musculus [4] came to 38 mg/kg; with Mus musculus [6] it was 27.4 mg/kg; in the data set on Mus musculus [7], 9.5 mg/kg; in the data set on Mus musculus [8] it was 19 mg/kg; with Mus musculus [3] it was 22.8 mg/kg. Further, the Activity result in the data set with Mus musculus [5] is listed as “Not Active”. Moreover, the TD50 at 0.5 h in data set [1] amounted to 274 mg/kg. Further, the “Ratio TD50/ED50” value in the data set listed under Mus musculus [2] came out at 12.

Molecule `CCCOc1cc2nncn2c2ccccc12` registered a TD50 at 0.5 h in data set [1] of 94.7 mg/kg. Further, the “Ratio TD50/ED50” value in the data set listed under Mus musculus [2] is recorded as 1.4. The ED50 in the data set on Mus musculus [3] is 65.7 mg/kg.

Consider `Fc1ccc(COc2ccc3c(c2)CCc2nncn2-3)cc1`, for which the ED50 in the data set with Mus musculus [3] stood at 11.1 mg/kg.

On to `CCCCCCCOc1cc2nncn2c2ccccc12`, for which the TD50 at 0.5 h in data set [1] stood at 110 mg/kg. Also, the “Ratio TD50/ED50” value in the data set listed under Mus musculus [2] stood at 1.6. Besides, the ED50 with Mus musculus [3] was 68.2 mg/kg.
